About 20 (0.02%) of roughly 120,000 compounds were called active. Many of the other results were omitted from the sample, so actives are more common in it than they were. Unmarked numbers belong to inactive results.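 Rule for the calls: active = inhibition above 30.3% in the primary screen of four-compound pools, then above 30% when the compound was retested; inconclusive = passed the primary limit but could not be retested; inactive = the rest.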

This assay can be described thus: clotrimazole potentiators killing C. albicans biofilm, primary screen, 4-compound mixtures (AID 1242).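 Note: compounds exposed to preformed 24 h biofilms for 48 h; 0% = untreated biofilm control and 100% = clotrimazole plus chlorhexidine kill blank.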 Conditions: C. albicans biofilm persisters + clotrimazole, fluorescence viability, primary screen in compound mixtures, active compounds read high; at 7.6 µM unless noted. In short, it runs like this: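 Test system: C. albicans biofilms. Buffer or medium: RPMI/MOPS medium, pH 7.0. Timing: 48 h compound exposure at 37 °C. Technique: Alamar Blue fluorescence. Evaluation: percent inhibition of biofilm viability.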
Usually inhibition stands for the drop in the measured response relative to a control, in per cent. On to `CC1Cc2ccccc2N1S(=O)(=O)c1ccc(Cl)nc1` (stereo unspecified), for which the inhibition is 14.3%. Turning to `Cc1cc2nc(C(F)(F)F)cc(-c3cccs3)n2n1`, the inhibition was 8.23%. Turning to `COc1ccc(C(=O)C2CCCN(C(=O)c3cc4nc(C)cc(C)n4n3)C2)cc1F` (stereo unspecified), the inhibition is 16.6%. `CCOC(=O)C1(Cc2cccc(OC)c2)CCN(C(C)COC)CC1` (stereo unspecified): the inhibition was 14.5%. Turning to `NCC(=O)c1cccc2ccc[n+]([O-])c12`, the inhibition is 12.9%.

On to `N=c1c2c3c(sc2ncn1N)CCCC3`, for which the inhibition is 20.4%.

As for `CCOC(=O)CN1CCC(c2ccccc2)CC1`, the inhibition was 13.7%. The figure for `Cc1cc(N)n(-c2ccc(S(=O)(=O)N3CCCC3)cc2[N+](=O)[O-])n1` is 11.7%; for `CC(=O)c1cccc(-n2nnnc2SCC(=O)NNC(=O)C2CCCCC2)c1` it is 5.73%. For the compound `C/C(=N/Nc1ccc(Cl)cc1)c1cnnc(-c2ccccc2)n1`, the inhibition was 7.24%.

For `COc1ccc(Cl)cc1N(CC(=O)N/N=C/c1ccc(OCC(N)=O)cc1)S(C)(=O)=O`, the inhibition was 20.2%.

With `S=C(NCCc1ccccc1)N1CCn2cccc2C1c1ccncc1` (stereo unspecified), the inhibition is 11.1%. The figure for `COc1ccccc1C(c1nnnn1CC1CCCO1)N1CCN(c2ccccc2)CC1` (stereo unspecified) is 29.3%. In the case of `COc1ccc(NC(=O)CSc2nnc(-c3ccccc3F)n2C2CC2)cc1S(N)(=O)=O`, the inhibition was 7.66%.

As to `O=C(Cn1c(N2CCN(C/C=C/c3ccccc3)CC2)nc2ccccc21)c1ccccc1`, the inhibition was 9.46%. Regarding `CCC(C)(C)NC(=O)CN(C(=O)CCC(=O)Nc1cc(C)ccn1)c1ccc2c(c1)OCCO2`, the inhibition was 1.7%. In the case of `Cc1ccc(OCC(=O)NC(C)c2ccccc2)c([N+](=O)[O-])n1` (stereo unspecified), the inhibition is 8.35%.

For `CCc1cc2c(=O)c(-c3nc4ccccc4n3C)c(CCCC(=O)O)oc2cc1OC(=O)C(C)(C)C`, the inhibition is 14.2%. For `COC(=O)Cc1ccc(NC(=S)NCc2ccco2)cc1`, the inhibition was 1.39%.

For the compound `Cc1ccc(Cl)cc1NC(=O)C1CCN(S(C)(=O)=O)CC1`, the inhibition was -19.3%. With `CSc1nc(C)nc(C2CC2)c1C#N`, the inhibition is 26.1%. In the case of `CCc1nc2sc(C(=O)O)c(N)c2c2c1CCCC2`, the inhibition is 17.7%. Take `O=C1Nc2cc(Cl)c(Cl)cc2N(O)N1c1ccccc1Cl`: the inhibition was 16.7%.

On to `CC1=CC=CC2=N/C(=N\S(=O)(=O)c3ccc(F)cc3F)c3ccccc3CN12`, for which the inhibition is 14.1%. Regarding `NNC(=O)c1cccc(COCC(F)(F)C(F)F)c1`, the inhibition was 11.2%. In the case of `CC(C)(C)n1nc2c(c1NC(=O)c1cc3ccccc3o1)CSC2`, the inhibition is 8.07%.

As to `CC(=O)NC(=S)Nc1ccc(NC(=O)c2cccnc2)cc1`, the inhibition was 26.7%. The result for `CN(c1ccccc1)S(=O)(=O)c1ccc(Cl)c(C(=O)OCC(N)=O)c1` reads 9.93%; that for `COc1ccc2nc(Nc3nc(-c4ccncc4)cs3)sc2c1`, 12.3%; that for `COCCCNC(=O)Cn1c(=O)n(Cc2ccccc2Cl)c(=O)c2cc(OC)c(OC)cc21`, 5.13%.

On to `COc1ccc(N=C(C)c2sc3ccccc3c2O)cc1`, for which the inhibition was 24.2%. Take `Cc1ccc(Cl)c(OCC(=O)NN2CCN(C)CC2)c1`: the inhibition was 16.5%. The result for `CC1=C(C)CC(C(=O)NC(C)CCc2ccccc2)C(C(=O)O)C1` (stereo unspecified) reads -32%; that for `C/C(CCc1ccccc1)=N\NC(=O)c1ccc(CN2CCOCC2)cc1`, 20.4%; that for `COc1ccc(S(=O)(=O)N(C)CC(=O)N2CCCC2)cc1Cl`, 15.4%.

For the compound `COc1ccc(/C=N/NC(=O)CNC(=O)c2ccc(S(=O)(=O)N3CCCC3)cc2)c(OC)c1`, the inhibition was 1.69%. Turning to `O=C(Cc1ccc(F)cc1)N/N=C/c1ccc2c(c1)OCO2`, the inhibition is -22.6%.

Take `Cc1nnc(Nc2ccccc2F)s1`: the inhibition is 16.6%.

`CCC(=O)c1ccc(N2CCN(C(=O)c3cc([N+](=O)[O-])ccc3F)CC2)c(F)c1`: the inhibition was -4.84%. For the compound `Cn1c(SCC(=O)NC2CCCCC2)nnc1-c1ccc(N)cc1`, the inhibition was 21.9%. With `COc1ccc(C(=O)NCC(=O)N/N=C/c2ccc([N+](=O)[O-])s2)cc1OC`, the inhibition is 20.6%. Take `C/C(=N/OC(=O)c1c(-c2c(F)cccc2Cl)noc1C)c1cnccn1`: the inhibition is 10.3%. For the compound `CC(=O)N/C(=C\c1ccc(F)cc1)C(=O)NC(Cc1ccccc1)C(=O)O` (stereo unspecified), the inhibition was 14.6%. On to `N#Cc1c(NCCO)ccc([N+](=O)[O-])c1NCCO`, for which the inhibition was 15.9%. Consider `Nn1c(SCc2ccccc2)nnc1C1CCCCC1`, for which the inhibition is 25.1%.

On to `Cc1ccc(C(=O)O)cc1N1C(=O)CCCC1=O`, for which the inhibition is 29.3%.

In the case of `O=C(O)CC/C(=N\NC(=O)c1ccc(F)cc1)c1ccc(Br)cc1`, the inhibition was 0.26%.

For `O=C1COc2ccc(C(=O)COC(=O)c3cccnc3Cl)cc2N1`, the inhibition was 3.67%. The figure for `Cn1c(=O)c2c(ncn2CC(=O)N/N=C/c2cn[nH]c2-c2ccc(F)cc2)n(C)c1=O` is 8.1%. The result for `CCOC(=O)c1c(CN(C)C)n(-c2ccccc2)c2cc(Br)c(O)cc12` reads 6.02%; that for `O=C(NCCN1CCOCC1)c1ccc2c(c1)N(Cc1ccc(Cl)cc1)CCS2`, -21.2%. The result for `Cc1cccc(NC(=S)NCCc2ccc(F)cc2)c1C` reads 13.3%. Consider `Cc1ccc(N2C(=O)SC(N(CC(=O)O)c3ccc(C)cc3)C2=O)cc1` (stereo unspecified), for which the inhibition is 30.1%. `COc1cc(OC)c(C(=O)OCC(=O)N2CC(=O)Nc3ccccc32)cc1OC`: the inhibition was 16%. In the case of `Cc1nn(C)c(C)c1CN(C(=O)CCc1nnc(Cc2c[nH]c3ccccc23)o1)C(C)C`, the inhibition is 21.1%.

Consider `C/C(=N\NC(=O)c1cccnc1)c1ccc(-c2ccccc2)cc1`, for which the inhibition is 11.8%. As to `Cc1ccc(S(=O)(=O)N(CC(=O)NN=C2CCN(C)CC2)c2ccc(F)cc2)cc1`, the inhibition is 12.2%.

`CC(CO)(CO)NC(=O)c1ccc(=O)[nH]n1`: the inhibition was 20.4%. For the compound `NNC(=O)C1CC(O)CN1S(=O)(=O)c1ccc(Cl)cc1` (stereo unspecified), the inhibition is -0.83%. On to `Cc1ccccc1NC(=O)NNC(=O)OC(C)(C)C`, for which the inhibition is 17.1%. As for `COc1ccc(C(=O)CSc2nnnn2C)c(OC)c1`, the inhibition was 0.17%.

With `CC(=O)Nc1ccc(S(=O)(=O)NC2(C(F)(F)F)C(=O)NC(C)=C2C#N)cc1` (stereo unspecified), the inhibition is 25.1%.

With `O=C(Nc1nnc(C2CC2)s1)C1=NN(C2CCS(=O)(=O)C2)C(=O)CC1` (stereo unspecified), the inhibition was 7.46%.

In the case of `COc1cccc(/C=C/C(=O)Nc2ccc3c(c2)OCCO3)c1`, the inhibition was 21.2%. With `O=C(CC1CCCCC1)NCc1ccc(F)cc1`, the inhibition is 14.7%. Consider `Cc1ccc(CN2CCN(Cc3ccc(OCCO)cc3)CC2CCO)o1` (stereo unspecified), for which the inhibition is 19.8%.

As to `COC(=O)c1cc(C(=O)OCC(=O)Nc2cc(C)on2)cc([N+](=O)[O-])c1`, the inhibition is 19.1%. The figure for `Cc1nc(=O)c(-c2ccccc2)c(C)n1-c1ccc(Br)cc1` is 15.2%; for `O=C(CCc1ccccc1)NCCc1cccs1` it is 19.8%.

For the compound `Cc1ccc(C(=O)NNc2ncnc3ccccc23)cc1`, the inhibition was 25.7%. For the compound `CCOC(=O)C1CCN(c2ncnc3c2c(-c2ccccc2)cn3-c2ccc(C)cc2)CC1`, the inhibition was 10.1%. The figure for `O=C1CC(Cc2ccc(Cl)cc2)C(=O)N1c1cc(Cl)ccn1` (stereo unspecified) is 15.9%.

Regarding `CCc1ccccc1NC(=O)CSc1nnc(CCNC(=O)OC(C)(C)C)o1`, the inhibition was 24.5%. Turning to `O=C(O)c1cccc(NC(=O)c2cc(-c3cccc(Cl)c3)nc3ccccc23)c1`, the inhibition was 16.3%. As for `Cn1cnnc1SCC(=O)Nc1ccc(N2CCOCC2)cc1`, the inhibition was 1.33%.

As for `COc1c(C)cc(C(=O)C2CCCN(S(=O)(=O)c3c(C)noc3C)C2)cc1C` (stereo unspecified), the inhibition is 2.3%. For `COc1cc(N2C(=O)c3ccccc3C2=O)c(Cl)cc1C(=O)OCC(=O)N1CCOCC1`, the inhibition was 3.87%. For the compound `COc1ccc(CCNC(=O)C(=O)Nc2ccc3nc4n(c(=O)c3c2)CCCCC4)cc1OC`, the inhibition is 5.01%. As for `O=C(O)c1ccc(/C=N/NC(=S)NCc2ccccc2)cc1`, the inhibition is 10.6%. The figure for `COc1ccc(-c2[nH]ncc2CN(Cc2nccn2C)C(C)C)cc1F` is 6.59%. Regarding `Cc1ccc(NC(=O)c2ccccn2)cc1S(=O)(=O)N1CCOCC1`, the inhibition is 7.29%. The result for `Cc1ccc(NC(=S)N(CCN(C)C)Cc2cccs2)cc1C` reads 17.2%; that for `O=[N+]([O-])c1cccc2ncccc12`, 12.4%; that for `COc1cccc(N2C(=O)CC(N3CCc4ccccc4C3)C2=O)c1` (stereo unspecified), 17.8%. On to `CCOc1cc(NC(=S)NCc2ccco2)c(OCC)cc1NC(=O)c1ccco1`, for which the inhibition was 2.67%. Turning to `N/C(=N\OC(=O)c1ccc2c(c1)OCO2)c1ccc(Br)cc1`, the inhibition is 8.49%. Turning to `CC(=O)Cn1ncc(N2CCOCC2)c(Br)c1=O`, the inhibition was -3.05%. The figure for `Cn1nnnc1SCC(=O)NNC(=O)c1ccc(Br)cc1` is 11.2%. For the compound `CCCCN(C(=O)COc1ccc(NC(C)=O)cc1)C1CCS(=O)(=O)C1` (stereo unspecified), the inhibition is 12.9%.

Take `O=C(c1cn2ccccc2n1)N1CCc2c([nH]c3ccccc23)C1c1ccccn1` (stereo unspecified): the inhibition was 0.31%.

With `O=c1[nH]c(N2CCN(Cc3ccc4c(c3)OCO4)CC2)nc2c1CCCC2`, the inhibition is 6.65%. As to `CCOC(=O)c1c(-c2cccc(N)c2)cn2ccccc12`, the inhibition is 6.08%. The result for `O=C(Nc1ccc2c(c1)C(=O)OC2)Nc1cccc2ccccc12` reads -1.47%. The result for `CC(Oc1ccc(Br)cc1Br)C(=O)NC1CCCC1` (stereo unspecified) reads 19.2%; that for `COc1ccc(CC(=O)NCC(=O)N/N=C/c2cc(Br)ccc2OC)cc1`, 19.3%. `CCOC(=O)/C(C#N)=C/c1ccc(N2CCCCC2)cc1`: the inhibition was 16.2%.

The record behind these values is PubChem BioAssay AID1242 (PCMD, 2008).
